Experimental data from ChEMBL document CHEMBL1212742 (2010).
Values after ≈ are worked out from the molar mass of the structure shown.

Tests used:
Assay type in all cases: functional
[1] = test system: Mycobacterium tuberculosis; assay: Antimicrobial activity against Mycobacterium tuberculosis 32C5 harboring embB324 GGC-CGC(Gly-Arg) mutation in embCAB gene after 4 weeks by 7H agar proportion method
Procedure, shortened: (§1)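 EMB MIC by 7H10 agar proportion for clones selected from M. tuberculosis strain 210. About 10^9 cells from liquid culture (OD600 ~1.5, resuspended in 7H9) were plated on 7H10 with EMB at 8, 16 or 32 µg/ml final, incubated 37°C for 4 weeks. Colonies were subcultured in EMB-free 7H9 before testing, and embCAB was genotyped.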

[2] = test system: Mycobacterium tuberculosis; assay: Antimicrobial activity against Mycobacterium tuberculosis 8C7 harboring embB445 CAG-CGG(Gln-Arg) mutation in embCAB gene after 4 weeks by 7H agar proportion method; procedure, shortened: as §1
[3] = test system: Mycobacterium tuberculosis; assay: Antimicrobial activity against Mycobacterium tuberculosis NJT210CGG harboring embB497 CAG-CGG(Gln-Arg) mutation in embB gene after 4 weeks
Procedure, shortened: (§2)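 Isogenic embB mutants made by allelic exchange in strain 210. PCR-built fragments carried the codon of interest; double-crossover colonies were screened by molecular beacon assay and confirmed by direct embB sequencing. MICs of EMB, INH and RIF were determined by radiometric Bactec 460TB and 7H10 agar proportion, alongside parent 210.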

[4] = test system: Mycobacterium tuberculosis; assay: Antimicrobial activity against Mycobacterium tuberculosis 16C14 harboring embB445 CAG-CGG(Gln-Arg) mutation in embCAB gene after 4 weeks by 7H agar proportion method; procedure, shortened: as §1
[5] = test system: Mycobacterium tuberculosis; assay: Antimicrobial activity against Mycobacterium tuberculosis 32C1 harboring embB445 CAG-CGG(Gln-Arg) mutation in embCAB gene after 4 weeks by Bactec 460TB method
Procedure, shortened: (§3)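 EMB MIC by radiometric Bactec 460TB liquid method for clones from strain 210. The clones were selected on 7H10 containing 8, 16 or 32 µg/ml EMB final (~10^9 cells plated, 37°C, 4 weeks), then subcultured in 7H9 without EMB before MIC testing. embCAB was genotyped.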

[6] = test system: Mycobacterium tuberculosis; assay: Antimicrobial activity against Mycobacterium tuberculosis NJT210GAC harboring embB406 GGC-GAC(Gly-Asp) mutation in embB gene after 4 weeks; procedure, shortened: as §2
[7] = test system: Mycobacterium tuberculosis; assay: Antimicrobial activity against Mycobacterium tuberculosis 32C5 harboring embB324 GGC-CGC(Gly-Arg) mutation in embCAB gene after 4 weeks by Bactec 460TB method; procedure, shortened: as §3
[8] = test system: Mycobacterium tuberculosis; assay: Antimicrobial activity against Mycobacterium tuberculosis NJT210GCC harboring embB406 GGC-GCC(Gly-Ala) mutation in embB gene after 4 weeks; procedure, shortened: as §2
[9] = test system: Mycobacterium tuberculosis; assay: Antimicrobial activity against Mycobacterium tuberculosis 8C5 harboring embC13 CGG-CTG(Arg-Leu) mutation in embCAB gene after 4 weeks by Bactec 460TB method; procedure, shortened: as §3
[10] = test system: Mycobacterium tuberculosis; assay: Antimicrobial activity against Mycobacterium tuberculosis 8C7 harboring embB445 CAG-CGG(Gln-Arg) mutation in embCAB gene after 4 weeks by Bactec 460TB method; procedure, shortened: as §3
[11] = test system: Mycobacterium tuberculosis; assay: Antimicrobial activity against Mycobacterium tuberculosis 8C5 harboring embC13 CGG-CTG(Arg-Leu) mutation in embCAB gene after 4 weeks by 7H agar proportion method; procedure, shortened: as §1
[12] = test system: Mycobacterium tuberculosis; assay: Antimicrobial activity against Mycobacterium tuberculosis 32C2 harboring embB497 CAG-CGG(Gln-Arg) mutation in embCAB gene after 4 weeks by Bactec 460TB method; procedure, shortened: as §3
[13] = test system: Mycobacterium tuberculosis; assay: Antimicrobial activity against Mycobacterium tuberculosis 16C11 harboring embB397 CCG-TCG(Pro-Ser) mutation in embCAB gene after 4 weeks by Bactec 460TB method; procedure, shortened: as §3
[14] = test system: Mycobacterium tuberculosis; assay: Antimicrobial activity against Mycobacterium tuberculosis 32C3 harboring embB497 CAG-CGG(Gln-Arg) mutation in embCAB gene after 4 weeks by Bactec 460TB method; procedure, shortened: as §3
[15] = test system: Mycobacterium tuberculosis; assay: Antimicrobial activity against Mycobacterium tuberculosis 32C4 harboring embB497 CAG-CGG(Gln-Arg) mutation in embCAB gene after 4 weeks by Bactec 460TB method
[16] = test system: Mycobacterium tuberculosis; assay: Antimicrobial activity against Mycobacterium tuberculosis 16C14 harboring embB445 CAG-CGG(Gln-Arg) mutation in embCAB gene after 4 weeks by Bactec 460TB method; procedure, shortened: as §3
[17] = test system: Mycobacterium tuberculosis; assay: Antimicrobial activity against Mycobacterium tuberculosis 32C1 harboring embB445 CAG-CGG(Gln-Arg) mutation in embCAB gene after 4 weeks by 7H agar proportion method; procedure, shortened: as §1
[18] = test system: Mycobacterium tuberculosis; assay: Antimicrobial activity against Mycobacterium tuberculosis 16C16 harboring embB1024 GAC-AAC(Asp-Asn) mutation in embCAB gene after 4 weeks by Bactec 460TB method; procedure, shortened: as §3
[19] = test system: Mycobacterium tuberculosis; assay: Antimicrobial activity against Mycobacterium tuberculosis 16C9 harboring embB497 CAG-CGG(Gln-Arg) mutation in embCAB gene after 4 weeks by Bactec 460TB method; procedure, shortened: as §3
[20] = test system: Mycobacterium tuberculosis; assay: Antimicrobial activity against Mycobacterium tuberculosis 16C7 harboring embB445 CAG-CGG(Gln-Arg) mutation in embCAB gene after 4 weeks by Bactec 460TB method; procedure, shortened: as §3
[21] = test system: Mycobacterium tuberculosis; assay: Antimicrobial activity against Mycobacterium tuberculosis NJT210TCC harboring embB406 GGC-TCC(Gly-Ser) mutation in embB gene after 4 weeks; procedure, shortened: as §2
[22] = test system: Mycobacterium tuberculosis; assay: Antimicrobial activity against Mycobacterium tuberculosis 16C11 harboring embB397 CCG-TCG(Pro-Ser) mutation in embCAB gene after 4 weeks by 7H agar proportion method; procedure, shortened: as §1
[23] = test system: Mycobacterium tuberculosis; assay: Antimicrobial activity against Mycobacterium tuberculosis 16C15 harboring embB497 CAG-CGG(Gln-Arg) mutation in embCAB gene after 4 weeks by Bactec 460TB method; procedure, shortened: as §3
[24] = test system: Mycobacterium tuberculosis; assay: Antimicrobial activity against Mycobacterium tuberculosis harboring mutation in embB306 gene after 4 weeks
[25] = test system: Mycobacterium tuberculosis; assay: Antimicrobial activity against Mycobacterium tuberculosis NJT210TGC harboring embB406 GGC-TGC(Gly-Cys) mutation in embB gene after 4 weeks; procedure, shortened: as §2
[26] = test system: Mycobacterium tuberculosis; assay: Antimicrobial activity against Mycobacterium tuberculosis 16C16 harboring embB1024 GAC-AAC(Asp-Asn) mutation in embCAB gene after 4 weeks by 7H agar proportion method; procedure, shortened: as §1

CC[C@@H](CO)NCCN[C@@H](CC)CO [ETHAMBUTOL]
MIC [1]: 8 µg/mL (≈ 39.2 µM)
MIC [2]: 4 µg/mL (≈ 19.6 µM)
MIC [3]: 12 µg/mL (≈ 58.7 µM)
MIC [4]: 16 µg/mL (≈ 78.3 µM)
MIC [5]: 2 µg/mL (≈ 9.79 µM)
MIC [6]: 7 µg/mL (≈ 34.3 µM)
MIC [7]: 8 µg/mL (≈ 39.2 µM)
MIC [8]: 7 µg/mL (≈ 34.3 µM)
MIC [9]: 4 µg/mL (≈ 19.6 µM)
MIC [10]: 2 µg/mL (≈ 9.79 µM)
MIC [11]: 8 µg/mL (≈ 39.2 µM)
MIC [12]: 12 µg/mL (≈ 58.7 µM)
MIC [13]: 5 µg/mL (≈ 24.5 µM)
MIC [14]: 12 µg/mL (≈ 58.7 µM)
MIC [15]: 4 µg/mL (≈ 19.6 µM)
MIC [16]: 8 µg/mL (≈ 39.2 µM)
MIC [17]: 6 µg/mL (≈ 29.4 µM)
MIC [18]: 3 µg/mL (≈ 14.7 µM)
MIC [19]: 12 µg/mL (≈ 58.7 µM)
MIC [20]: 8 µg/mL (≈ 39.2 µM)
MIC [21]: 6 µg/mL (≈ 29.4 µM)
MIC [22]: 8 µg/mL (≈ 39.2 µM)
MIC [23]: 12 µg/mL (≈ 58.7 µM)
MIC [24]: >20 µg/mL
MIC [25]: 7 µg/mL (≈ 34.3 µM)
MIC [26]: 8 µg/mL (≈ 39.2 µM)

NNC(=O)c1ccncc1 [ISONIAZID]
MIC [3]: 0.05 µg/mL (≈ 0.365 µM)
MIC [6]: 0.05 µg/mL (≈ 0.365 µM)
MIC [8]: 0.05 µg/mL (≈ 0.365 µM)
MIC [21]: 0.05 µg/mL (≈ 0.365 µM)
MIC [25]: 0.05 µg/mL (≈ 0.365 µM)

CO[C@H]1/C=C/O[C@@]2(C)Oc3c(C)c(O)c4c(O)c(c(/C=N/N5CCN(C)CC5)c(O)c4c3C2=O)NC(=O)/C(C)=C\C=C\[C@H](C)[C@H](O)[C@@H](C)[C@@H](O)[C@@H](C)[C@H](OC(C)=O)[C@@H]1C [RIFAMPIN]
MIC [3]: 0.05 µg/mL (≈ 0.0608 µM)
MIC [6]: 0.05 µg/mL (≈ 0.0608 µM)
MIC [8]: 0.05 µg/mL (≈ 0.0608 µM)
MIC [21]: 0.05 µg/mL (≈ 0.0608 µM)
MIC [25]: 0.05 µg/mL (≈ 0.0608 µM)
